Results published in ChEMBL document CHEMBL1255258, “Aminoglycosides affect intracellular Salmonella enterica serovars typhimurium and virchow” (Antimicrob Agents Chemother, 2008).
Values after ≈ are worked out from the molar mass of the structure shown. Active and inactive are the calls of the source. The calls are words filed in the database; no cut-off is given here.

Experiments:
Salmonella typhimurium [1] = test: Antibacterial activity against Salmonella enterica serovars Typhimurium ATCC 14028 at pH 5.7 by broth dilution method; type: functional, Salmonella enterica subsp. enterica serovar Typhimurium
Outline: (§1)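 Broth dilution MIC. Overnight cultures were diluted 1:100 in LB broth buffered with phosphate to pH 7 or 5.7, giving a final inoculum of ~10^6 CFU ml−1. Antibiotic range was 0 to 500 μg ml−1. Absorbance at 600 nm was read after 24 h at 37°C with shaking; mean of three experiments.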

[2] = Antibacterial activity against Salmonella enterica serovars virchow isolate 101591 at pH 7.0 by bioluminescence assay; type: functional, Salmonella enterica subsp. enterica serovar Virchow
Outline: (§2)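 Overnight cultures carrying the pChν1 lux plasmid were diluted 1:100 in LB broth with 30 μg ml−1 chloramphenicol, adjusted to pH 7 or 5.7. Final titer was ~10^6 CFU ml−1, with antibiotic at 0 to 500 μg ml−1. After 1 h at 30°C, homoserine-lactone (100 ng ml−1) was added to induce light. EC50 was the concentration halving light emission at 60 min; mean of three experiments.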

[3] = (§3) Antibacterial activity against Salmonella enterica serovars virchow isolate 101591 at pH 5.7 by broth dilution method; type: functional, Salmonella enterica subsp. enterica serovar Virchow; outline: as §1
[4] = (§4) Antibacterial activity against Salmonella enterica serovars virchow isolate 101591 at pH 7.0 by broth dilution method; type: functional, Salmonella enterica subsp. enterica serovar Virchow; outline: as §1
Salmonella typhimurium [5] = test: Antibacterial activity against Salmonella enterica serovars Typhimurium ATCC 14028 at pH 5.7 by bioluminescence assay; type: functional, organism-based, Salmonella enterica subsp. enterica serovar Typhimurium; outline: as §2
[6] = Antibacterial activity against Salmonella enterica serovars virchow isolate 101591 at pH 5.7 by bioluminescence assay; type: functional, Salmonella enterica subsp. enterica serovar Virchow; outline: as §2
[7] = tested on: Salmonella enterica subsp. enterica serovar Virchow; test: Antibacterial activity against Salmonella enterica serovars virchow isolate 101591 infected in mouse J774A.1 cells at 50 ug/ml after 1hr; type: functional, cell-based
Outline: (§5)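 J774 macrophages were seeded overnight at 37°C in 5% CO2, then switched to antibiotic-free RPMI. They were infected at 100:1 with Salmonella grown in RPMI to OD600 about 1. Extracellular bacteria were removed with 5 μg ml−1 polymyxin B for 10 min. Aminoglycoside was given for 1 h. Cells were lysed in 1% Triton X-100 buffer, and 1:10 serial dilutions were plated on LB agar.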

Salmonella typhimurium [8] = test: Antibacterial activity against Salmonella enterica serovars Typhimurium ATCC 14028 assessed as log reduction in viable counts at 150 ug/ml after 1hr; type: functional, organism-based; conditions: Salmonella enterica subsp. enterica serovar Typhimurium
Salmonella typhimurium [9] = test: Antibacterial activity against Salmonella enterica serovars Typhimurium ATCC 14028 infected in mouse J774A.1 macrophage assessed as log reduction in viable counts at 150 ug/ml after 1hr; type: functional, organism-based; conditions: Salmonella enterica subsp. enterica serovar Typhimurium; outline: as §5
[10] = tested on: Salmonella enterica subsp. enterica serovar Virchow; test: Antibacterial activity against Salmonella enterica serovars virchow isolate 101591 infected in mouse J774A.1 macrophage assessed as log reduction in viable counts at 150 ug/ml after 1hr; type: functional; outline: as §5
[11] = tested on: Salmonella enterica subsp. enterica serovar Virchow; test: Antibacterial activity against Salmonella enterica serovars virchow isolate 101591 assessed as log reduction in viable counts at 150 ug/ml after 1hr; type: functional
Salmonella typhimurium [12] = test: Antibacterial activity against Salmonella enterica serovars Typhimurium ATCC 14028 infected in mouse J774A.1 cells at 50 ug/ml after 1hr; type: functional, organism-based; conditions: Salmonella enterica subsp. enterica serovar Typhimurium; outline: as §5
Salmonella typhimurium [13] = test: Antibacterial activity against Salmonella enterica serovars Typhimurium ATCC 14028 at pH 7.0 by bioluminescence assay; type: functional, organism-based, Salmonella enterica subsp. enterica serovar Typhimurium; outline: as §2
Salmonella typhimurium [14] = test: Antibacterial activity against Salmonella enterica serovars Typhimurium ATCC 14028 at pH 7.0 by broth dilution method; type: functional, Salmonella enterica subsp. enterica serovar Typhimurium
Outline: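 Broth dilution MIC in LB broth buffered with phosphate to pH 7. Overnight culture was diluted 1:100 to about 10^6 CFU ml−1 final, with antibiotic at 0 to 500 μg ml−1. A600 was read after 24 h at 37°C with shaking.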

[15] = tested on: Salmonella enterica subsp. enterica serovar Virchow; test: Reduction in light emission by Salmonella enterica serovars virchow isolate 101591 infected in mouse J774A.1 cells after 5 mins; type: functional, cell-based
Outline: (§6)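 Salmonella carrying pChν1 infected J774 macrophages (100:1, polymyxin B wash). Cells were held in antibiotic-free RPMI for 10 min at 37°C. Homoserine lactone 500 ng ml−1 was added, and 20 min later aminoglycoside at 15, 50, 100 or 150 μg ml−1. Luminescence was read every 5 min to 40 or 60 min, as % of untreated wells. Triplicate wells, at least three experiments.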

Salmonella typhimurium [16] = test: Reduction in light emission by Salmonella enterica serovars Typhimurium ATCC 14028 infected in mouse J774A.1 cells at 50 ug/ml within 5 mins; type: functional, organism-based; conditions: Salmonella enterica subsp. enterica serovar Typhimurium; outline: as §6
Salmonella typhimurium [17] = test: Reduction in light emission by Salmonella enterica serovars Typhimurium ATCC 14028 infected in mouse J774A.1 cells at 15 ug/ml after 30 mins; type: functional, organism-based; conditions: Salmonella enterica subsp. enterica serovar Typhimurium; outline: as §6
[18] = tested on: Salmonella enterica subsp. enterica serovar Virchow; test: as §3; type: functional; outline: as §1
[19] = tested on: Salmonella enterica subsp. enterica serovar Virchow; test: as §4; type: functional; outline: as §1
Salmonella typhimurium [20] = test: Reduction in light emission by Salmonella enterica serovars Typhimurium ATCC 14028 infected in mouse J774A.1 cells at 15 ug/ml after 40 mins; type: functional, organism-based; parameters: scale not given: the % may be the effect or the level left; conditions: Salmonella enterica subsp. enterica serovar Typhimurium; outline: as §6
[21] = tested on: Salmonella enterica subsp. enterica serovar Virchow; test: Reduction in light emission by Salmonella enterica serovars virchow isolate 101591 at >= 50 ug/ml after 40 mins; type: functional
Salmonella [22] = test: Antibacterial activity against Salmonella infected in mouse Nramp1 deficient RAW 264.7 cells assessed as log reduction in viable count at 100 ug/ml; type: functional, organism-based
[23] = tested on: Salmonella enterica subsp. enterica serovar Virchow; test: Reduction in light emission by Salmonella enterica serovars virchow isolate 101591 after 5mins; type: functional
Salmonella [24] = test: Antibacterial activity against Salmonella infected in mouse RAW 264.7 cells expressing Nramp1 assessed as log reduction in viable count at 100 ug/ml; type: functional, organism-based
Salmonella typhimurium [25] = test: Reduction in light emission by Salmonella enterica serovars Typhimurium ATCC 14028 after 5 mins; type: functional, organism-based; conditions: Salmonella enterica subsp. enterica serovar Typhimurium
Salmonella typhimurium [26] = test: Reduction in light emission by Salmonella enterica serovars Typhimurium ATCC 14028 at > 30 ug/ml after 40 mins; type: functional, organism-based; conditions: Salmonella enterica subsp. enterica serovar Typhimurium
Salmonella typhimurium [27] = test: Reduction in light emission by Salmonella enterica serovars Typhimurium ATCC 14028 at <= 30 ug/ml; type: functional, organism-based; conditions: Salmonella enterica subsp. enterica serovar Typhimurium
[28] = tested on: Salmonella enterica subsp. enterica serovar Virchow; test: Reduction in light emission by Salmonella enterica serovars virchow isolate 101591 at < 50 ug/ml; type: functional
Salmonella typhimurium [29] = test: Reduction in light emission by Salmonella enterica serovars Typhimurium ATCC 14028 infected in mouse J774A.1 cells at 50 ug/ml after 30 mins; type: functional, organism-based; conditions: Salmonella enterica subsp. enterica serovar Typhimurium; outline: as §6
Salmonella typhimurium [30] = test: Reduction in light emission by Salmonella enterica serovars Typhimurium ATCC 14028 infected in mouse J774A.1 cells at 50 ug/ml after 40 mins; type: functional, organism-based; conditions: Salmonella enterica subsp. enterica serovar Typhimurium; outline: as §6
Salmonella typhimurium [31] = test: Reduction in light emission by Salmonella enterica serovars Typhimurium ATCC 14028 infected in mouse Nramp deficient RAW 264.7 cells at 100 ug/ml; type: functional, organism-based; parameters: scale not given: the % may be the effect or the level left; conditions: Salmonella enterica subsp. enterica serovar Typhimurium
Outline: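 RAW 264.7 macrophages, Nramp1+ (R37) or Nramp1-null (R21), were infected with serovar Typhimurium carrying pChν1. Homoserine lactone was 500 ng ml−1. Gentamicin 100 μg ml−1 was added 0.5 to 3 h after infection. Luminescence was read every 5 min, as a ratio to untreated control in the same cell line. Triplicate, at least three trials.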

[32] = Salmonella enterica, ATCC 14028, read-out: EC50
[33] = Salmonella enterica subsp. enterica serovar Typhimurium

| Compound | MIC (Salmonella typhimurium [1]) [µg/mL] | EC50 [2] [µg/mL] | MIC [3] [µg/mL] | MIC [4] [µg/mL] | EC50 (Salmonella typhimurium [5]; [32]) [µg/mL] | EC50 [6] [µg/mL] | Activity [7] | Activity (Salmonella typhimurium [8]) | Activity (Salmonella typhimurium [9]) | Activity [10] | Activity [11] | Activity (Salmonella typhimurium [12]) | EC50 (Salmonella typhimurium [13]; [32]) [µg/mL] | MIC (Salmonella typhimurium [14]) [µg/mL] | Activity [15] | further results |
| --- | --- | --- | --- | --- | --- | --- | --- | --- | --- | --- | --- | --- | --- | --- | --- | --- |
| NC[C@H]1O[C@H](O[C@H]2[C@H](O)[C@@H](O[C@H]3O[C@H](CO)[C@@H](O)[C@H](N)[C@H]3O)[C@H](N)C[C@@H]2N)[C@H](O)[C@@H](O)[C@@H]1O [KANAMYCIN] | 250 (≈ 516 µM) | 6.5 (≈ 13.4 µM) | 250 (≈ 516 µM) | 16 (≈ 33 µM) | 29 (≈ 59.9 µM) | 130 (≈ 268 µM) | Active | Active | Active | Active | Active | inactive | 3.5 (≈ 7.22 µM) | 8 (≈ 16.5 µM) | Active | – |
| NC[C@H]1O[C@H](O[C@H]2[C@H](O)[C@@H](O[C@H]3O[C@H](CO)[C@@H](O)[C@H](N)[C@H]3O)[C@H](N)C[C@@H]2N)[C@H](N)C[C@@H]1O [TOBRAMYCIN] | 125 (≈ 267 µM) | 2.5 (≈ 5.35 µM) | 250 (≈ 535 µM) | 8 (≈ 17.1 µM) | 19 (≈ 40.6 µM) | 75 (≈ 160 µM) | Active | Active | Active | Active | Active | inactive | 1 (≈ 2.14 µM) | 4 (≈ 8.56 µM) | Active | – |
| GENTAMICIN [listing 1 of 2 here] | – | 2 | – | – | – | 85 | – | – | – | – | – | – | – | – | – | EC50 (Salmonella typhimurium [5]): 34 µg/mL; EC50 (Salmonella typhimurium [13]): 1 µg/mL |
| GENTAMICIN [listing 2 of 2 here] | – | – | – | – | – | – | Active | Active | Active | Active | Active | inactive | – | – | – | Activity (Salmonella typhimurium [16]): Active; MIC (Salmonella typhimurium [1]; [33]): 125 µg/mL; Activity (Salmonella typhimurium [17]): Active; MIC [18]: 125 µg/mL; MIC [19]: 8 µg/mL; Activity (Salmonella typhimurium [20]): 20%; Activity [21]: Active; FC (Salmonella [22]): 1.6; Activity [23]: Active; FC (Salmonella [24]): 0.4; Activity (Salmonella typhimurium [25]): Active; Activity (Salmonella typhimurium [26]): Active; Activity (Salmonella typhimurium [27]): inactive; Activity [28]: inactive; Activity (Salmonella typhimurium [29]): Active; Activity (Salmonella typhimurium [30]): Active; MIC (Salmonella typhimurium [14]; [33]): 4 µg/mL; Activity (Salmonella typhimurium [31]): 80% |
